Experimental data pooled from the literature.
Lines come from different studies, so protocols differ.
Observed: cell growth or viability

| Structure (SMILES) | cell line | technique | time | endpoint | value |
| --- | --- | --- | --- | --- | --- |
| O=C1[O][Pt]2([NH][C@@H]3CCCC[C@H]3[NH]2)[O]C1=O | SNU-449 | imaging | 72 h | IC50 | 12.9 µM |
| O=[N+]([O-])c1ccc(NCCCCN=C=S)c2nonc12 | HDFa | MTT | 24 h | IC50 | 7.6 µM |
| N.N.[Cl][Pt][Cl] | SU-DHL-6 | ATP luminescence | 72 h | IC50 | 7.06 µM |
| COc1c(C)c2c(c(O)c1C/C=C(\C)CCC(=O)O)C(=O)OC2 | Hs-578T | – | – | IC50 | 2.51 µM |
| COC(=O)c1cc(C(C)=NNc2nc(-c3ccc(S(=O)(=O)F)cc3)cs2)ccc1O | HSF | MTT | 96 h | IC50 | 40.5 µM |
| CC[C@H](C)[C@H](NC(=O)[C@@H](N)CCC(=O)O)C(=O)N[C@@H](C)C(=O)N1CCC[C@H]1C(=O)N[C@H](C(=O)N[C@@H](CC(C)C)C(=O)N[C@@H](Cc1c[nH]cn1)C(=O)N[C@@H](CO)C(=O)N[C@H](C(=O)O)[C@@H](C)OP(=O)(O)O)C(C)C | HeLa | MTT | 72 h | IC50 | 0.96 µM |
| Cc1c(Cl)c(=O)oc2cc(OCCCC[Se]C#N)ccc12 | HeLa | SRB | – | GI50 | 15 µM |
| O=C1c2ccccc2-c2c3c(cc4ccnc1c24)OCO3 | HeLa | MTT | 75 h | IC50 | 15.7 µM |
| COc1cccc2c1C(=O)c1c(O)c3c(c(O)c1C2=O)CC(O)(C(=O)CO)CC3OC1CC(NC(=O)OC2C=CCCCCC2)C(O)C(C)O1 (stereo not shown) | HeLa | CCK-8 | 72 h | IC50 | > 10 µM |
| O=[N+]([O-])c1ccc(NCCCCCCN=C=S)c2nonc12 | HDFa | MTT | 24 h | IC50 | 5.8 µM |
| CC(C)C[C@H](NC(=O)[C@H](CC(C)C)NC(=O)[C@@H]1CCCN1C(=O)[C@H](C)NC(=O)[C@@H](NC(=O)[C@H](C)N)C(C)C)C(=O)N[C@@H](Cc1c[nH]cn1)C(=O)N[C@@H](CO)C(=O)N[C@H](C(=O)O)[C@@H](C)OP(=O)(O)O | HeLa | MTT | 72 h | IC50 | 1.05 µM |
| CC(N)C(O)CCCCCCCCCCCCCCC(=O)CCCCCCCC(O)C(C)N (stereo not shown) | HeLa | – | – | IC50 | 24.5 µM |
| Cc1cc(=O)oc2cc(OCCCC[Se]C#N)ccc12 | HeLa | SRB | – | GI50 | 0.98 µM |
